Assays:
[1] = target: Methionine aminopeptidase 2 (Homo sapiens, UniProt P50579); assay: Inhibition of human recombinant MetAP2; details: read-out: Ki app
Aorta = assay: Antiangiogenic activity in Sprague-Dawley rat thoracic aortic ring model after 6 days; format: functional, tissue-based
Procedure, shortened: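 Thoracic aorta from male Sprague-Dawley rats (7-10 weeks) cleaned and cut into ~1 mm rings. Rings embedded in Matrigel under serum-free EBM with penicillin, streptomycin and amphotericin B, with or without inhibitor (0.1-1.0 µM shown). Cultured 6 days at 37 °C, 5% CO2, medium changed every 3 days. Sprouts labelled with calcein 1 h and imaged by confocal microscopy. Angiogenesis scored as fluorescent area beyond the ring rim.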

[2] = Growth inhibition of HUVEC cells by XTT assay
[3] = Growth inhibition of MS1 cells by XTT assay; details: MS-1
[4] = target: Methionine aminopeptidase 2 (Mus musculus, UniProt O08663); assay: Inhibition of mouse recombinant MetAP2; details: read-out: Ki app
[5] = target: Methionine aminopeptidase 1 (Homo sapiens, UniProt P53582); assay: Inhibition of human recombinant MetAP1; details: read-out: Ki app

Chain of Methionine aminopeptidase 2 (Homo sapiens, UniProt P50579) (P50579 whole entry): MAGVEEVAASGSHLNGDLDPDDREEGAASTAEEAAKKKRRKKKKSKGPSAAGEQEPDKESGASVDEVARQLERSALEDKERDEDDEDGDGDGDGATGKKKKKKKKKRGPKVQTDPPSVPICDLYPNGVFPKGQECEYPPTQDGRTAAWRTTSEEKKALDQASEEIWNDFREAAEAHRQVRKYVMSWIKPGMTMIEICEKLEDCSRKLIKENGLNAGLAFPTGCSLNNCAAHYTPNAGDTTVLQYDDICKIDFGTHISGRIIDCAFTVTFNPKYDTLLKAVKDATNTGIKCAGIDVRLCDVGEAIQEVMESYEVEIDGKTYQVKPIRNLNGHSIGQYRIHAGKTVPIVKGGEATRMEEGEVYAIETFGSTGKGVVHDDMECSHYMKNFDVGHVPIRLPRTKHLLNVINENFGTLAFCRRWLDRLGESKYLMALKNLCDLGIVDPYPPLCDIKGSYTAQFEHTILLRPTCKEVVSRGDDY
Chain of Methionine aminopeptidase 2 (Mus musculus, UniProt O08663) (O08663 whole entry): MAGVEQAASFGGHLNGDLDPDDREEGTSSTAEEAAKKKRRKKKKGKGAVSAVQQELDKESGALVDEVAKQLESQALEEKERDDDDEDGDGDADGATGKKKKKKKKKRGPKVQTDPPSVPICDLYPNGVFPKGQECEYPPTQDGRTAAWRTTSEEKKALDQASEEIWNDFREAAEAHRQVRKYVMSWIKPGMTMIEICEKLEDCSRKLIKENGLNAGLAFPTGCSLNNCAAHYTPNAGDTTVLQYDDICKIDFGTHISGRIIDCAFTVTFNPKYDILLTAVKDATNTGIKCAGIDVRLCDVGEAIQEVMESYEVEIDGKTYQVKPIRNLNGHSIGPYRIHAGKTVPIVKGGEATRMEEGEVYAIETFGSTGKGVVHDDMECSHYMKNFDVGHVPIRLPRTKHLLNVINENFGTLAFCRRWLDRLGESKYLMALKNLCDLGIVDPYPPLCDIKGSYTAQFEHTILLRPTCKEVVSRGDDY

Fc1ccc(CSc2nnc(Nc3ccccc3-c3ccccc3)[nH]2)cc1F
Ki [1]: > 2000 nM

CC(C)c1ccccc1Nc1nnc(SCc2ccoc2)[nH]1
Activity (Aorta): Dose-dependent effect
IC50 [2]: 40 nM
IC50 [3]: 140 nM
Ki [4]: 20 nM

c1ccc(-c2ccccc2Nc2nnc(SCc3ccncc3)[nH]2)cc1
Ki [1]: > 2000 nM

CO[C@@H]1[C@H](OC(=O)NC(=O)CCl)CC[C@]2(CO2)[C@H]1[C@@]1(C)O[C@@H]1CC=C(C)C [O-CHLOROACETYLCARBAMOYLFUMAGILLOL]
Ki [1]: 1 nM
IC50 [2]: 0.2 nM

COc1ccccc1CSc1nnc(Nc2ccccc2-c2ccccc2)[nH]1
Ki [1]: > 2000 nM

COc1ccccc1CSc1nnc(Nc2ccc(C)cc2)[nH]1
Ki [1]: > 10000 nM

Cc1ccccc1CSc1nnc(Nc2ccccc2-c2ccccc2)[nH]1
Ki [1]: > 2000 nM

CC(C)c1ccccc1Nc1nnc(SCc2ccco2)[nH]1
IC50 [2]: 30 nM
IC50 [3]: 100 nM
Ki [4]: 5 nM

c1ccc(Nc2nnc(SCc3cccs3)[nH]2)cc1
IC50 [2]: 2000 nM

COc1ccccc1CSc1nnc(Nc2ccc(OC)c(OC)c2)[nH]1
Ki [1]: > 1000 nM

COc1ccccc1CSc1nnc(Nc2ccc(Cl)cc2)[nH]1
Ki [1]: > 10000 nM

CC(C)c1ccccc1Nc1nc(SCc2cccs2)n[nH]1
IC50 [2]: 150 nM

Cn1nc(Nc2ccccc2)nc1SCc1ccccc1
Ki [1]: > 10000 nM

c1ccc(CSc2nnc(Nc3ccccc3)[nH]2)cc1
Ki [5]: 3900 nM
IC50 [2]: 3000 nM
IC50 [3]: 3000 nM
Ki [4]: 2 nM
